In brackets after ≈: the same amount, converted by molar mass. Activity calls are given as the source filed them. The rule behind the calls is not given here.

The source of these data is ChEMBL document CHEMBL4130401, “Thalassosamide, a Siderophore Discovered from the Marine-Derived Bacterium Thalassospira profundimaris” (J Nat Prod, 2017).

For data set [1], the system named is Pseudomonas aeruginosa. Put plainly: Antibacterial activity against Pseudomonas aeruginosa ATCC 27853 measured after 18 hrs by dilution susceptibility test. It counts as functional. The gist of the method:
(§1)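 Broth dilution MIC for aerobic bacteria; compound dissolved in DMSO, serially diluted to 10 concentrations (0.25–128 μg/mL); gentamicin positive control; triplicate; six untreated media controls per plate; 35 °C for 18 h; MIC = lowest concentration preventing visible growth.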

Another data set concerns Escherichia coli. Put plainly: Antibacterial activity against Escherichia coli ATCC 25922 measured after 18 hrs by dilution susceptibility test. It counts as functional. The method in brief: as §1
Data set [2] in a line: Metal chelating activity assessed as Fe3+-compound complex formation at 5 to 1280 uM after 3 hrs by chrome azural S assay. The method in brief: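 Modified CAS assay: CTAB–CAS–Fe(III) reagent in MES buffer pH 5.6 mixed 1:1 with compound or deferoxamine mesylate in water, final concentrations 1.28 mM to 5 μM; incubated 37 °C, 3 h; colour change judged visually or absorbance change recorded.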

For data set [3], the system named is Pseudomonas aeruginosa. Put plainly: Antibacterial activity against Pseudomonas aeruginosa ATCC 27853 infected in mouse assessed as reduction in bacterial load in thigh at 80 to 160 mg/kg, ip administered as single dose measured after 6 hrs by time kill assay. The class given is functional, organism-based. The gist of the method:
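Neutropenic murine thigh infection with P. aeruginosa grown, subcultured and quantified in Mueller-Hinton broth/agar; single intraperitoneal dose (80 or 160 mg/kg) given 1 h after infection; groups of two treated and two untreated mice euthanized at 0–6 h post-dose; thigh CFU counted; mean and standard deviation from four thighs of two mice.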

The subject of data set [4] is Pseudomonas aeruginosa. Put plainly: Antibiofilm activity against Pseudomonas aeruginosa ATCC 27853 at 16 to 64 ug/ml by crystal violet microtiter method. The class given is functional, organism-based.
The test system of data set [5] is Pseudomonas aeruginosa. Description: Antibiofilm activity against Pseudomonas aeruginosa ATCC 27853 at 16 to 64 ug/ml in presence of gentamycin by crystal violet microtiter method. It counts as functional, organism-based.
The subject of a further data set is Mus musculus. Description: Toxicity in mouse at 80 to 160 mg/kg, ip administered as single dose. It counts as organism-based. Conditions: in vivo.

Usually MIC stands for the least concentration at which growth counts as inhibited. A higher MIC goes with weaker potency. Take GENTAMICIN: the MIC against Pseudomonas aeruginosa [1] and against Escherichia coli was 4 µg/mL throughout.
On to `CC(=O)N(O)CCCCCNC(=O)CCC(=O)N(O)CCCCCNC(=O)CCC(=O)N(O)CCCCCN`, for which the result in data set [2] was Active.
Consider `C[C@@H]1CC(=O)N(O)CCCC[C@@H](NC(=O)CCC(=O)O)C(=O)O[C@H](C)CC(=O)N(O)CCCC[C@@H](NC(=O)CCC(=O)O)C(=O)O[C@H](C)CC(=O)N(O)CCCC[C@@H](NC(=O)CCC(=O)O)C(=O)O1`, for which the result (in the data set on Pseudomonas aeruginosa [3]; in data set [2]) was Active. Also, the MIC against Pseudomonas aeruginosa [1] (ATCC 27853, 18 h) was 64 µg/mL (≈ 64.6 µM); in the data set with Escherichia coli (ATCC 25922, 18 h) it was 64 µg/mL (≈ 64.6 µM). Also, the result in the data set with Pseudomonas aeruginosa [4] and with Pseudomonas aeruginosa [5] was inactive. Moreover, in the data set with Mus musculus, the Activity result is “Non-Toxic”.
